Assay results taken from publication PMC2151523 (The Journal of General Physiology, 2006).
“And” between values parts separate entries of the source, which are not always exact repeats. Equal values may be shown once. Read-outs that look alike come from different tables or passages of the source. Each block holds one compound with its values, some of them ahead of it.

What was measured:
[1] = target: T1, bovine rod CNGA1 channels (Bos taurus, UniProt Q00194); format: biochemical; conditions: for δ (Woodhull fit, best-fit): four blockers in the same patch (Fig. 4 C)
T1 sequence (Q00194 1-690): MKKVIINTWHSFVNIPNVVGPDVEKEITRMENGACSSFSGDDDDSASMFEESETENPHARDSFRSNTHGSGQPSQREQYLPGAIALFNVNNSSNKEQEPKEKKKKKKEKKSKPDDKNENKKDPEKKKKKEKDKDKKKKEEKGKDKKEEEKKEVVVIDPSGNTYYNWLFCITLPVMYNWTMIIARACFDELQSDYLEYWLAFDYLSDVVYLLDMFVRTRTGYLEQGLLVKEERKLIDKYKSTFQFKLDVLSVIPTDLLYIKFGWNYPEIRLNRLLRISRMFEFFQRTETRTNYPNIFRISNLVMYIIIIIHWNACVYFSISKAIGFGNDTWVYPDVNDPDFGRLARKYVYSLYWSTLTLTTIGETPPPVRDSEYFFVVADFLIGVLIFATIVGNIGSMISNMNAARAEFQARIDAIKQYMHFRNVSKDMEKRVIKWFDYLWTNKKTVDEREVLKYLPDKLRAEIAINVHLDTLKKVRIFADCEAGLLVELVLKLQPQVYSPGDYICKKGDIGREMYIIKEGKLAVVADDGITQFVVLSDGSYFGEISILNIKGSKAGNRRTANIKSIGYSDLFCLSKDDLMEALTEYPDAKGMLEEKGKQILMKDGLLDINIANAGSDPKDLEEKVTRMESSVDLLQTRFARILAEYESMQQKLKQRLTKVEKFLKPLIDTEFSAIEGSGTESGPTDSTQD
Method in brief: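 Inside-out patches from HEK293 cells expressing bovine rod CNGA1. Bath and pipette solution: 160 mM NaCl, 1 mM EGTA, 1 mM EDTA, 10 mM HEPES, pH 7.4. Currents were elicited with 1 mM cGMP by steps from −80 to +80 mV in 20 mV increments from a 0 mV holding potential. Records without cGMP were subtracted, and blocker was added to the bath. Block was read 10–40 s after exchange, at the end of the +80 mV pulse. KD and n came from a Hill fit. δ came from Woodhull fits of per-voltage KD and was averaged over 10 patches. Comparisons were made in the same patch and bracketed by controls.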

CNGA1 channel = target: T2, CNGA1 channel (Bos taurus, UniProt Q00194); assay: Single channel recordings of blockade, inside-out patches; format: biochemical, bovine; conditions: +70 mV, 2 mM cGMP
T2 sequence (Q00194 1-690): T1 sequence (Q00194 1-690)
Method in brief: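 Single-channel recordings were made in inside-out patches with 7–10 MΩ pipettes at +70 mV with saturating 2 mM cGMP. Signals were sampled at 20 kHz, Bessel-filtered at 5 kHz, then digitally filtered at 2 kHz. Amplitude histograms (40 s of record) were fitted with two Gaussians. Open dwell-time distributions were fitted with two exponentials. τ2 was normalised to its blocker-free value, and its dose response was fitted with a Hill equation.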

391C CNGA1 channels = assay: Cd2+ inhibition in the closed state and its slowing by blocker; format: biochemical, bovine
[2] = system: 391C cysteine-less CNGA1 channels; format: biochemical, bovine; conditions: for modification rate open state versus closed state: average rates (Fig. 11 D)
Method in brief: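 391C channels were expressed in Xenopus oocytes and recorded 3–5 d after cRNA injection. Solutions contained 120 mM NaCl, 1 mM EGTA, 1 mM EDTA, 10 mM HEPES, pH 7.4. MTS reagent was applied for 2 s at 0 mV, with 2 mM cGMP (open state) or without it (closed state). Current was then monitored by a 50-ms step to +80 mV in 2 mM cGMP. Each value is the mean of at least three experiments.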

CNGA1 channels [3] = conditions: ref Flynn and Zagotta, 2001; cited from earlier work
Kv channels = conditions: cysteine at valine of PVP region; ref Liu et al., 1997; cited from earlier work
CNGA1 channels [4] = conditions: cited from earlier work
[5] = read-out: average KD0, 0 mV, average of several patches
[6] = 500 μM reagent, estimated from τ

average δ ([1]; average of several patches): −0.40 ± 0.08 | Kd [1, 5]: 31 mM
Compound: CCC[N+](CC)(CC)CC [C3-TEA]

average δ ([1]; average of several patches): −0.40 ± 0.03 | δ (Woodhull fit, best-fit) ([1]; 1 mM cGMP): −0.45 ± 0.02 | Kd [1, 5]: 11 mM
Compound: CCCC[N+](CC)(CC)CC [C4-TEA]

average δ ([1]; average of several patches): −0.48 ± 0.02 | δ (Woodhull fit, best-fit) ([1]; 1 mM cGMP): −0.53 ± 0.02 | Kd [1, 5]: 5 mM
Compound: CCCCCC[N+](CC)(CC)CC [C6-TEA, hexyltriethylammonium]

δ (Woodhull fit, best-fit) ([1]; 1 mM cGMP): −0.44 ± 0.02 | Kd [1, 5]: 0.9 ± 0.2 mM
Compound: CCCCCCCC[N+](CC)(CC)CC [C8-TEA]

Hill coefficient n ([1]; +80 mV, 1 mM cGMP, one patch (Fig. 2 A)): 1.19 ± 0.04 | δ (Woodhull fit, best-fit) ([1]; 1 mM cGMP): −0.44 ± 0.01 | Kd [1, 5]: 0.05 ± 0.01 mM | Kd ([1]; read-out: average KDc, four different patches): 0.0023 ± 0.0006 mM | amplitude for the open state (CNGA1 channel; 5 μM blocker): 2.317 ± 0.002 pA | area of the nonconductive level in current histogram (CNGA1 channel; 5 μM blocker, 5% without blocker): 26% | area of the open state in amplitude histogram (CNGA1 channel; 5 μM blocker, 95% without blocker): 74% | open dwell-time fraction A1 (CNGA1 channel; 25 μM blocker): 0.19 | open dwell-time fraction A2 (CNGA1 channel; 25 μM blocker): 0.81 | open dwell-time fast component τ1 (CNGA1 channel; 25 μM blocker, 0.7 ms in control): ~0.7 ms and 0.6 ms | apparent mean open time of the main (slow) component, τ2 (CNGA1 channel; 25 μM blocker, 12.2 ms in control): 3.74 ms and 3.7 ms
Compound: CCCCCCCCCC[N+](CC)(CC)CC [C10-TEA, decyltriethyl ammonium]
extent of blockade at subsaturating versus saturating cGMP ([1]; 5 μM blocker, +80 mV): Blockade was larger at subsaturating levels of cGMP | blockade levels under saturating cGMP, cIMP or cAMP ([1]; 15 μM blocker, +80 mV, 16 mM agonist): Blockade levels were larger for cIMP and cAMP

difference in apparent affinity as compared with C10-TEA ([1]; 50 μM, +80 mV, 1 mM cGMP): 1.8 fold
Compound: CCCCCCCCCC[N+](C)(C)C [C10-TMA, decyl-trimethyl ammonium]

reduction in current ([1]; 5 mM blocker, +80 mV, 1 mM cGMP): ~35% | average δ ([1]; average of several patches): −0.31 ± 0.04 | Kd [1, 5]: 35 mM
Compound: CC[N+](CC)(CC)CC [TEA, tetraethylammonium]

The remaining lines, values behind:

Compound: [Cl][Cd][Cl] [Cd^2+, CdCl2]
time constant τ of current inhibition by Cd2+, closed state (391C CNGA1 channels; 6 μM Cd2+, no cGMP, no blocker): 2.64 ± 0.08 s | effect on cysteine-less wild-type channels (391C CNGA1 channels; 50 μM Cd2+, unpublished data): no effect | recovery of current inhibition (391C CNGA1 channels; unpublished data): 20–40% | time course τ of recovery of current inhibition (391C CNGA1 channels; unpublished data): ~100 s

Compound: CC[N+](CC)(CC)CCCSS(C)(=O)=O [MTS-PtrEA]
time constant τ of modification, open state ([2]; 500 μM reagent, 2 mM cGMP): 5.7 ± 0.3 s | time constant τ of modification, closed state ([2]; 500 μM reagent, absence of cGMP): 27 ± 1 s | modification rate, closed state [2, 6]: 74 M⁻¹ s⁻¹ | modification rate, open state [2, 6]: 351 M⁻¹ s⁻¹ | modification rate open state versus closed state [2]: three to seven

Compound: CS(=O)(=O)SCCN [MTSEA, amino ethyl-MTS]
modification rates in both closed and open state (CNGA1 channels [3]): 10^3–10^4 M^−1s^−1

Compound: C[N+](C)(C)CCSS(C)(=O)=O [MTSET, trimethylammonium ethyl-MTS]
modification rate in the closed state (Kv channels): 1 M⁻¹ s⁻¹ | state-dependent accessibility (modification rate) (Kv channels): ~10^6 M^−1s^−1

Compound: CC[N+](CC)(CC)CCSS(C)(=O)=O [MTSTEA]
modification rate open state versus closed state [2]: three to seven

Compound: CCCCNc1ccc(C(=O)OCCN(C)C)cc1 [Tetracaine, tetracaine]
apparent affinity in the closed state compared with the open state (CNGA1 channels [4]; ref Fodor et al., 1997b, Ghatpande et al., 2003): ~10^3 times higher

Compound: Cc1cc(N)c2ccccc2[n+]1CCCCCCCCCC[n+]1c(C)cc(N)c2ccccc21 [dequalinium]
apparent affinity for closed channels compared with open channels (CNGA1 channels [4]; ref Rosenbaum et al., 2004): three- to fivefold
